The values that follow come from ChEMBL document CHEMBL1156807, “Catalysis and inhibition of Mycobacterium tuberculosis methionine aminopeptidase” (J Med Chem, 2010).

SMILES strings stand for the structures. A value given as a limit tells only on which side of the number the result lay.

As a reminder, the IC50 is the concentration that gives 50% inhibition.

Assay [1] in a line: Inhibition of Mycobacterium tuberculosis H37Rv MetAP1c in presence of 50 uM Fe(2+) by Met-AMC substrate hydrolysis assay. The gist of the method:
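Recombinant MtMetAP1c (mapB gene) was expressed in E. coli BL21(DE3) and purified as the apoenzyme (0.5 µM). It was activated with FeCl2 50 µM plus 100 µM ascorbic acid, CoCl2 10 µM, MnCl2 20 µM or NiCl2 20 µM. Buffer was 50 mM MOPS pH 7.5 with 100 µM Met-AMC at room temperature, read by fluorescence at ex 360/em 460.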

Assay [2] can be described thus: Inhibition of Mycobacterium tuberculosis MetAP1c expressed in Escherichia coli lacking endogenous MetAP by cell based Met-AMC substrate hydrolysis assay. The gist of the method:
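E. coli carrying a chromosomal amber mutation in EcMetAP and complemented by plasmid-borne MtMetAP1c were grown to exponential phase and washed. Cells were stored in CaCl2/Tris/glycerol at −80 °C. The assay held 150 µM Met-AMC, 5 mM CaCl2 (for permeabilization) and 50 mM Tris pH 7.5, with inhibitor at 12 serial dilutions. Fluorescence (ex 360/em 460) was read every 2 min for 6-8 hr at room temperature. IC50 came from hydrolysis rates.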

The nature of assay [3]: Inhibition of Mycobacterium tuberculosis H37Rv MetAP1c in presence of 50 uM Mn(2+) by Met-AMC substrate hydrolysis assay.
Assay [4] is described as follows: Inhibition of Mycobacterium tuberculosis MetAP1c mediated cell growth of Escherichia coli lacking endogenous MetAP complemented with MtMetAP1c after 72 hrs by resazurin dye reduction method. (In general: Resazurin is reduced to fluorescent resorufin, in cell work by metabolically active cells.)
Assay [5] can be described thus: Inhibition of Mycobacterium tuberculosis H37Rv MetAP1c in presence of 50 uM Co(2+) by Met-AMC substrate hydrolysis assay.
Assay [6] can be described thus: Inhibition of Mycobacterium tuberculosis H37Rv MetAP1c in presence of 50 uM Ni(2+) by Met-AMC substrate hydrolysis assay.

On to `Nc1nnc(SCc2ccc(F)cc2)[nH]1`, for which the IC50 in assay [1] was over 500 µM; in assay [2], 121 µM; in assay [3] it was 18 µM; in assay [4] it was over 1000 µM; in assay [5], 0.74 µM; in assay [6], 1.3 µM.

Take `Fc1ccc(CSc2nnc[nH]2)cc1`: the concentration for half-maximal inhibition (IC50) is over 500 µM in assay [1], 143 µM in assay [3] and 2 µM in assay [5].

As for `O=C(O)c1ccc(-c2ccccc2Cl)o1`, the IC50 is over 500 µM in assay [1], 16 µM in assay [3], over 500 µM in assay [5] and over 500 µM in assay [6].

Take `O=C(O)c1ccc(-c2cc(Cl)ccc2Cl)o1`: the IC50 is over 500 µM in assay [1]; 623 µM in assay [2]; 14 µM in assay [3]; over 1000 µM in assay [4]; over 500 µM in assay [5]; over 500 µM in assay [6].

Turning to `Cc1nc(-c2ccc(O)c(O)c2)cs1`, the IC50 in assay [1] was determined as 3.6 µM; in assay [2], 20 µM; in assay [3], 37 µM; in assay [4] it was 208 µM; in assay [5], 76 µM; in assay [6], 104 µM.

With `Nc1nnc(SCc2ccc(Cl)cc2Cl)[nH]1`, the IC50 in assay [1] was 40 µM; in assay [3], 2 µM.

With `Cc1ccc(CSc2nnc(N)[nH]2)cc1`, the IC50 in assay [1] is over 500 µM; in assay [2], 281 µM; in assay [3], 26 µM; in assay [4] it was over 1000 µM; in assay [5], 0.69 µM; in assay [6], 2.5 µM.

Turning to `Cc1ccsc1-c1ccc(O)c(O)c1`, the IC50 in assay [1] came to 1.4 µM; in assay [2], 35 µM; in assay [3], 14 µM; in assay [4] it was 89.5 µM; in assay [5], 38 µM; in assay [6] it was 60 µM.
